Experimental data as given in ChEMBL document CHEMBL1145228, “Anti-coxsackievirus B3 activity of 2-amino-3-nitropyrazolo[1,5-a]pyrimidines and their analogs” (Bioorg Med Chem Lett, 2005).
≈ marks a conversion by molar mass, not a printed value.

Columns and labels:
[1] = Cytotoxic concentration against human cervix carcinoma cells
How it was run: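 Confluent HeLa monolayers exposed 72h (37°C, 5% CO2) to twofold serial dilutions in duplicate; cells fixed and stained with crystal violet–formalin, read spectrophotometrically; CC50 = 50% cytotoxic concentration.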

HeLa = assay: Inhibitory concentration against Coxsackievirus B3 in HeLa cells; assay type: functional, cell-based; conditions: Homo sapiens
L929 = assay: Growth inhibitory concentration against mouse fibroblast cells; assay type: functional
How it was run: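 L-929 fibroblasts (1 × 10^4) added to 10 twofold dilutions and incubated 72h at 37°C, 5% CO2; growth measured by optical density after methylene blue staining; GI50 reported.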

K562 = assay: Growth inhibitory concentration against human chronic myeloid leukemic cells; assay type: functional
How it was run: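 K-562 suspension cells (1 × 10^4) exposed to 10 twofold dilutions for 72h at 37°C, 5% CO2; proliferation counted with an electronic cell analyzer (CASY); GI50 reported.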

[2] = Therapeutic index (ratio of CC50 and IC50) was determined; NA denotes ''Not active''; assay type: cell-based; conditions: human, hela
How it was run: (§1)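 TI computed by dividing mean HeLa CC50 (72h crystal violet cytotoxicity) by mean IC50 from the CVB3 CPE inhibition assay in HeLa cells.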

[3] = Therapeutic index (ratio of CC50 and IC50) was determined; assay type: cell-based; conditions: human, HeLa cells; read-out: TI; how it was run: as §1
[4] = Partition coefficient (logP); assay type: physicochemical; conditions: octanol/water

Row | IC50 (HeLa) | GI50 (K562) | logP [4] | SMILES | CC50 [1] | GI50 (L929) | TI [2] | selectivity ratio [3]
1 | > 50 µg/mL | > 50 µg/mL |  | CCSC(N)NCc1cc(O)n2nc(N)c([N+](=O)[O-])c2n1 (centres undefined) | > 50 µg/mL | > 50 µg/mL | Not Active | 
2 | > 50 µg/mL | > 50 µg/mL |  | Nc1nn2c(O)cc(CN3CCN(CCO)CC3)nc2c1[N+](=O)[O-] | > 50 µg/mL | > 50 µg/mL | Not Active | 
3 | 3.94 µg/mL (≈ 10.2 µM) | > 50 µg/mL | 2.77 | Nc1nn2c(O)cc(-c3cc([N+](=O)[O-])c(Cl)cc3Cl)nc2c1[N+](=O)[O-] | > 100 µg/mL | > 50 µg/mL |  | > 25.6
4 | > 50 µg/mL | 9 µg/mL (≈ 19.6 µM) | 3.73 | Nc1nn2c(O)cc(CN3CCN(C(c4ccccc4)c4ccccc4)CC3)nc2c1[N+](=O)[O-] | 14.8 µg/mL (≈ 32.2 µM) | 19.9 µg/mL (≈ 43.3 µM) | Not Active | 
5 | > 50 µg/mL | > 50 µg/mL |  | Nc1nn2c(O)cc(CNCCO)nc2c1[N+](=O)[O-] | > 50 µg/mL | > 50 µg/mL | Not Active | 
6 | 5.81 µg/mL (≈ 17.4 µM) | 19.7 µg/mL (≈ 59.1 µM) | 2.65 | Nc1nn2c(O)cc(CNNc3ccc(F)cc3)nc2c1[N+](=O)[O-] | > 100 µg/mL | 41.4 µg/mL (≈ 124 µM) |  | > 17.2
7 | > 50 µg/mL | > 50 µg/mL |  | NC(=S)NNCc1cc(O)n2nc(N)c([N+](=O)[O-])c2n1 | > 50 µg/mL | > 50 µg/mL | Not Active | 
8 | > 50 µg/mL | 33.1 µg/mL (≈ 92.9 µM) | 3.06 | CCN(CC)C(=S)SCc1cc(O)n2nc(N)c([N+](=O)[O-])c2n1 | > 50 µg/mL | > 50 µg/mL | Not Active | 
9 | > 50 µg/mL | > 50 µg/mL |  | NC(=NCc1cc(O)n2nc(N)c([N+](=O)[O-])c2n1)SCc1ccccc1 | > 50 µg/mL | > 50 µg/mL | Not Active | 
10 | 20.3 µg/mL (≈ 70.4 µM) | > 50 µg/mL | 2.34 | Nc1nn2c(O)cc(-c3ccccc3F)nc2c1[N+](=O)[O-] | 66.5 µg/mL (≈ 230 µM) | > 50 µg/mL |  | 3.2
11 | 66.5 µg/mL (≈ 278 µM) | 26.5 µg/mL (≈ 111 µM) | 0.42 | NNCc1cc(O)n2nc(N)c([N+](=O)[O-])c2n1 | 42.6 µg/mL (≈ 178 µM) | 35.2 µg/mL (≈ 147 µM) | Not Active | 
12 | > 50 µg/mL | > 50 µg/mL |  | Nc1nn2c(O)cc(CNNc3ccc(S(=O)(=O)O)cc3)nc2c1[N+](=O)[O-] | > 50 µg/mL | > 50 µg/mL | Not Active | 
13 | 50.3 µg/mL (≈ 174 µM) | > 50 µg/mL | 2.34 | Nc1nn2c(O)cc(-c3ccc(F)cc3)nc2c1[N+](=O)[O-] | > 100 µg/mL | > 50 µg/mL |  | > 2
14 | > 50 µg/mL | > 50 µg/mL |  | Nc1nn2c(O)cc(CCl)nc2c1[N+](=O)[O-] | > 50 µg/mL | > 50 µg/mL | Not Active | 
15 | 29.6 µg/mL (≈ 109 µM) | > 50 µg/mL | 2.54 | Nc1nn2c(O)cc(-c3ccccc3)nc2c1[N+](=O)[O-] | > 100 µg/mL | > 50 µg/mL |  | > 3.4
16 | > 50 µg/mL | > 50 µg/mL |  | CCN(CC)C(=O)N1CCN(Cc2cc(O)n3nc(N)c([N+](=O)[O-])c3n2)CC1 | > 50 µg/mL | > 50 µg/mL | Not Active | 
17 | 17.5 µg/mL (≈ 50.8 µM) | 5.1 µg/mL (≈ 14.8 µM) | 2.46 | COc1ccc(NNCc2cc(O)n3nc(N)c([N+](=O)[O-])c3n2)cc1 | 66.3 µg/mL (≈ 192 µM) | > 50 µg/mL |  | 3.8
18 | > 50 µg/mL | > 50 µg/mL |  | Nc1nn2c(O)cc(CNNCCO)nc2c1[N+](=O)[O-] | > 50 µg/mL | > 50 µg/mL | Not Active | 
